Measured values collected from several papers.
Target: Dual specificity protein kinase CLK3 (CLK3, Homo sapiens, UniProt P49761)
Technique: competition with immobilised ligand

C=CC(=O)N1CCC(C(=O)NCC(=O)N2CCN(c3nc(-c4cnc(N)nc4C(F)F)nc(N4CCOCC4)n3)CC2)CC1  remaining binding (binding; 1 µM): 97%
O=C(NCCCN1CCOCC1)c1ccc(Nc2nccc(-c3cc4ccccc4s3)n2)cc1  remaining binding (binding; 1 µM): 84%
O=S(=O)(NC1CCC(c2cc(F)ccc2F)(S(=O)(=O)c2ccc(Cl)cc2)CC1)C(F)(F)F (centres unmarked)  remaining binding (cell-free assay; 1 µM): 86%
O=C(NCCCN1CCOCC1)c1ccc(Nc2ncc(Cl)c(-c3ccc(Cl)s3)n2)cc1  remaining binding (binding; 1 µM): 37%
O=C1CCc2cc(Nc3cc(OC4CCOCC4)c([N+](=O)[O-])cc3Cl)ccc2N1  remaining binding (cell-free assay; 1 µM): 100%
CCN1CCN(Cc2ccc(C(=O)Nc3ccc(C)c(Oc4ccc5c(c4)CC(=O)N5)c3)cc2C(F)(F)F)CC1  remaining binding (binding; 1 µM): 100%
COc1cnc(Nc2cccc(S(N)(=O)=O)c2)nc1N1CCN(c2ccccc2)CC1  remaining binding (binding; 1 µM): 97%
O=C(NCCCC1CCCCC1)c1ccc(CNC(=O)c2cnn(-c3ccccc3)c2C(F)(F)F)cc1  remaining binding (cell-free assay; 0.1 µM): 100%
COc1cc(Nc2nccc(-c3cnn4nc(OC)ccc34)n2)cc(C(F)(F)F)c1  remaining binding (binding; 1 µM): 92%
CS(=O)(=O)c1cc(C2(NC(=O)c3cncc4c3cnn4-c3ccc(F)cc3)CC2)ccn1  remaining binding (cell-free assay; 1 µM): 86%
Cc1cnc(Nc2ccc(C(=O)N3CCC(N4CCCC4)CC3)cc2)nc1-c1cc2ccccc2s1  remaining binding (binding; 1 µM): 7%
CNC(=O)[C@@H]1CC[C@@H](n2c(-c3ccc4cnccc4c3)nc3ccc(C(=O)NCc4cccc(C(N)=O)c4)cc32)C1  remaining binding (binding; 1 µM): 100%
CN(CCCC(F)(F)F)c1nccc(-c2cnn3ncccc23)n1  remaining binding (binding; 1 µM): 84%
O=C(Nc1c[nH]nc1C(=O)NC1CCNCC1)c1cc(F)cc(F)c1  remaining binding (binding; 1 µM): 100%
